Assay results taken from ChEMBL document CHEMBL1152985, “Contributions of the combined effects of topoisomerase mutations toward fluoroquinolone resistance in Escherichia coli” (2007).

Experiments:
Escherichia coli [1] = test: Antibacterial activity against Escherichia coli 1596 containing gyrA L83 and parC I80, G84 mutants assessed as increase in MIC by Etest relative to MIC for Escherichia coli 1608 containing gyrA mutant; type: functional
How it was run: (§1)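 Defined isogenic E. coli strains in a C600 background (parent 1609); mutations introduced by λ Red recombineering with temperature-sensitive pSIM5, overnight recovery after electroporation, plasmid cured at 37°C. Fluoroquinolone MICs were read by Etest per the manufacturer's instructions. MICs above the Etest limit were measured by broth macrodilution per CLSI guidelines. Results are expressed as fold change in MIC relative to the comparator strain.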

Escherichia coli [2] = test: Antibacterial activity against Escherichia coli 1608 containing gyrA L83, Y87 mutants assessed as increase in MIC by Etest relative to MIC for wild type Escherichia coli 1609
Escherichia coli [3] = test: Antibacterial activity against Escherichia coli SKM9 containing gyrA L83, Y87 and parC L80 mutants assessed as increase in MIC by Etest relative to MIC for Escherichia coli 1596 containing gyrA L83 and parC L80 mutants
Escherichia coli [4] = test: Antibacterial activity against Escherichia coli SKM18 containing gyrA L83, Y87 and parC I80, G84 mutants assessed as increase in MIC by Etest relative to MIC for Escherichia coli SKM9 containing gyrA L83, Y87 and parC L80 mutants
Escherichia coli [5] = test: Antibacterial activity against Escherichia coli 1596 containing parC K84 mutant assessed as decrease in MIC by Etest relative to MIC for Escherichia coli 1608 containing gyrA mutant; type: functional; how it was run: as §1
Escherichia coli [6] = test: Antibacterial activity against Escherichia coli 1608 containing gyrA L83 mutant assessed as increase in MIC by Etest relative to MIC for wild type Escherichia coli 1609; type: functional; how it was run: as §1

COc1c(N2CCNC(C)C2)c(F)cc2c(=O)c(C(=O)O)cn(C3CC3)c12 (configuration not stated) [GATIFLOXACIN] showed a Ratio (Escherichia coli [1]) of 1, a Ratio (Escherichia coli [2]) of 5 and a Ratio (Escherichia coli [3]) of 9. For the same compound, the Ratio (Escherichia coli [4]) was 2.

In the case of CO/N=C1\CN(c2nc3c(cc2F)c(=O)c(C(=O)O)cn3C2CC2)CC1CN (configuration not stated) [GEMIFLOXACIN], the Ratio (Escherichia coli [1]) is reported as 1, the MIC (Escherichia coli [5]) is reported as 0.007 µg/mL and the Ratio (Escherichia coli [2]) is reported as 5. The Ratio (Escherichia coli [3]) was 9.

For Cc1c(F)c(N2CCNC(C)C2)cc2c1c(=O)c(C(=O)O)cn2C1CC1 (configuration not stated) [GREPAFLOXACIN], the MIC (Escherichia coli [5]) was 0.014 µg/mL.

For C[C@H]1COc2c(N3CCN(C)CC3)c(F)cc3c(=O)c(C(=O)O)cn1c23.C[C@H]1COc2c(N3CCN(C)CC3)c(F)cc3c(=O)c(C(=O)O)cn1c23.O [LEVOFLOXACIN], the Ratio (Escherichia coli [1]) was 1, the Ratio (Escherichia coli [2]) was 5 and the Ratio (Escherichia coli [3]) was 9.

For COc1c(N2C[C@@H]3CCCN[C@@H]3C2)c(F)cc2c(=O)c(C(=O)O)cn(C3CC3)c12 [MOXIFLOXACIN], the Ratio (Escherichia coli [1]) was 1, the MIC (Escherichia coli [5]) was 0.028 µg/mL and the Ratio (Escherichia coli [6]) was 1. For the same compound, the Ratio (Escherichia coli [2]) was 5, the Ratio (Escherichia coli [3]) was 9 and the Ratio (Escherichia coli [4]) was 10.

CCn1cc(C(=O)O)c(=O)c2cc(F)c(N3CCNCC3)cc21 [NORFLOXACIN] showed a Ratio (Escherichia coli [1]) of 5, a Ratio (Escherichia coli [2]) of 5 and a Ratio (Escherichia coli [3]) of 9.

Work on C[C@@H]1CN(c2c(F)c(N)c3c(=O)c(C(=O)O)cn(C4CC4)c3c2F)C[C@H](C)N1 [SPARFLOXACIN] yielded an MIC (Escherichia coli [5]) of 0.008 µg/mL.
